Published values pooled from the literature.
Lines come from different studies, so protocols differ.
Read-out: cell growth or viability

CC(=O)OC[C@H]1O[C@@H](n2cnc(N)nc2=O)[C@H](OC(C)=O)[C@@H]1OC(C)=O — viability (HBL1; ATP luminescence; 1 µM; 5 days): 94.3%
Cc1n[nH]c2ccc3nc(-c4ccc(C(=O)NCCN(C)C)cc4)c4c(c3c12)CCC(F)(F)C4 — GI50 (MV4-11; resazurin; 72 h): 132 nM
OCc1ccc(-c2nn(Cc3ccccc3)c3ccc(F)cc23)o1 — IC50 (RBE; ATP luminescence): 977 nM
O=C(CCCCCCC(=O)Nc1ccccc1)NO — viability (HBL1; ATP luminescence; 0.1 µM; 5 days): 132%
NCC(=O)Nc1ccccc1/N=c1\cc(-c2ccc3c(c2)OCO3)oc2ccccc12 — inhibition (MDA-MB-468; CCK-8; 1 µM): 3.86%
CCN(Cc1c(F)cccc1OC)c1ccc(CO)c(Cl)c1 — inhibition (RBE; ATP luminescence; 46 µM; 72 h): 65%
CS(=O)(=O)NCCC(=O)Nc1ccccc1/N=c1\cc(-c2ccc3nc(N)oc3c2)oc2ccccc12 — inhibition (MDA-MB-468; CCK-8; 1 µM): 3.19%
Cc1n[nH]c2ccc3nc(-c4ccc(C(=O)N(C)CCN(C)C)cc4)c4c(c3c12)CCCCC4 — GI50 (MV4-11; resazurin; 72 h): 522 nM
NCC(=O)Nc1ccccc1/N=c1\cc(-c2ccc3c(c2)OCCO3)oc2cc(F)ccc12 — inhibition (MDA-MB-468; CCK-8; 1 µM): 11.8%
OCc1ccc(-c2nn(Cc3ccccn3)c3cccnc23)o1 — inhibition (RBE; ATP luminescence; 46 µM; 72 h): 76%
COc1ccc2/c(=N/c3ccccc3NC(=O)[C@H](C)N)cc(-c3ccc4c(c3)OCCO4)oc2c1 — inhibition (MDA-MB-468; CCK-8; 1 µM): 13.4%
CCN(Cc1ccccc1C)c1ccc(CO)c(Cl)c1 — inhibition (RBE; ATP luminescence; 46 µM; 72 h): 87%
COc1ccc2/c(=N/c3ccccc3NC(=O)[C@@H](N)C(C)(C)C)cc(-c3ccc4c(c3)OCCO4)oc2c1 — inhibition (MDA-MB-468; CCK-8; 1 µM): 10.8%
O=C(OCc1ccccc1)n1nc(-c2ccc(CO)o2)c2ccccc21 — inhibition (RBE; ATP luminescence; 46 µM; 72 h): 55%
O=C(NCCCN1CCOCC1)c1ccc(-c2nc3ccc4[nH]ncc4c3c3c2CCCC3)cc1 — GI50 (MV4-11; resazurin; 72 h): 413 nM
OCC1CCC(c2nn(Cc3ccccc3)c3ccccc23)O1 (stereo not shown) — inhibition (RBE; ATP luminescence; 46 µM; 72 h): 13%
NCCC(=O)Nc1cccc(/N=c2\cc(-c3ccc4c(c3)OCO4)oc3ccccc23)c1 — inhibition (MDA-MB-468; CCK-8; 1 µM): 3.6%
CN(C)CCN(C)C(=O)c1ccc(-c2nc3ccc4[nH]ncc4c3c3c2CCCCC3)cn1 — GI50 (MV4-11; resazurin; 72 h): 581 nM
O=C(Nc1cccc(Br)c1)c1cccc(S(=O)(=O)N2CCCCCC2)c1 — viability (HBL1; ATP luminescence; 1 µM; 5 days): 101%
NCCC(=O)Nc1ccccc1/N=c1\cc(-c2ccc3c(c2)OCCO3)oc2cc(F)ccc12 — inhibition (MDA-MB-468; CCK-8; 1 µM): 31.2%
CN(C)CCN(C)C(=O)c1ccc(-c2nc3ccc4[nH]ncc4c3c3c2CCCCC3)cc1 — GI50 (MV4-11; resazurin; 72 h): 383 nM
OCc1coc(-c2nn(Cc3ccccc3)c3ccccc23)n1 — inhibition (RBE; ATP luminescence; 46 µM; 72 h): 32%
O=C(NCCCN1CCCCC1)c1ccc(-c2nc3ccc4[nH]ncc4c3c3c2CCCC3)cc1 — GI50 (MV4-11; resazurin; 72 h): 2400 nM
COC(=O)CNC(=O)C(=O)OC — viability (HBL1; ATP luminescence; 0.5 µM; 5 days): 113%
CN(C)CCNC(=O)c1ccc(-c2nc3ccc4[nH]ncc4c3c3c2CCCCC3)cn1 — GI50 (MV4-11; resazurin; 72 h): 146 nM
O=C(Nc1ccccc1/N=c1\cc(-c2ccc3c(c2)OCCO3)oc2cc(F)ccc12)N1CCOCC1 — inhibition (MDA-MB-468; CCK-8; 1 µM): -2.71%
COc1ncccc1Cn1nc(-c2ccc(CO)o2)c2ccccc21 — IC50 (RBE; ATP luminescence): 229 nM
Cc1n[nH]c2ccc3nc(-c4ccc(C(=O)NCCN5CCCC5)cc4)c4c(c3c12)CCCC4 — GI50 (MV4-11; resazurin; 72 h): 428 nM
